Measured values from ChEMBL document CHEMBL1134221, “RPR203494 a pyrimidine analogue of the p38 inhibitor RPR200765A with an improved in vitro potency” (Bioorg Med Chem Lett, 2001).

Tests used:
[1] = Stability (%) in rat liver microsomes; assay type: ADME; conditions: read-out: % turnover
[2] = Oral bioavailability in rat; assay type: ADME, organism-based; conditions: in vivo
Method in brief: (§1)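 Rat pharmacokinetics with the compound given alone: an iv arm at 1 mg/kg and an oral arm at 5 mg/kg. Plasma profiles give Cmax, Tmax, AUC, terminal half-life, total clearance and Vdss. Absolute oral bioavailability is derived by comparing the oral and iv exposures.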

[3] = Inhibitory concentration against lipopolysaccharide induced TNF-alpha release on human monocytes; assay type: functional
Method in brief: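 Adherent human monocytes (100,000 cells/well) are stimulated with LPS (10 ng/mL) for 18 h, with or without compound. Each experiment is run in quadruplicate. TNF-α is measured by sandwich ELISA, and EC50 is calculated for each compound.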

[4] = Inhibitory activity against lipopolysaccharide induced TNF-alpha release on human monocytes at a concentration of 300 nM; assay type: functional
MAP kinase p38 [5] = target: T1, MAP kinase p38 (Mus musculus, UniProt P47811+O08911+Q9WUI1+Q9Z1B7); assay: Inhibition of murine Mitogen-activated protein kinase p38; assay type: protein assay
Method in brief: (§2)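 Mouse p38 enzyme at 40 ng/well, run 1 h at room temperature. ATF-2 substrate is coated onto plates. Buffer is 25 mM Hepes pH 7.7 with 25 mM MgCl2, 2 mM dithiothreitol, 1 mM sodium orthovanadate and ATP. Phospho-ATF-2 is detected with phospho-specific primary antibodies. IC50 is given as mean±SEM of repeat experiments (n=3).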

[6] = Plasma clearance after intravenous administration (1 mg/kg) in rat; assay type: ADME, organism-based; conditions: read-out: Clp (converted); method in brief: as §1
[7] = Maximum plasma concentration in Rat at a oral dose of 5 mg/kg; assay type: ADME, organism-based; parameters: dose 5 mg/kg, route oral; conditions: read-out: CPmax; method in brief: as §1
[8] = Terminal half life in Rat at a oral dose of 5 mg/kg; assay type: ADME, organism-based; parameters: dose 5 mg/kg, route oral; conditions: in vivo; method in brief: as §1
[9] = Oral Bioavailability after intravenous administration (1 mg/kg) in rat; assay type: ADME, organism-based; conditions: in vivo, 5 mg/kg, in the assay text read “oral administration (5 mg/kg)” for “intravenous administration (1 mg/kg)”; method in brief: as §1
[10] = Volume distribution after intravenous administration (1 mg/kg) in rat; assay type: ADME, organism-based; conditions: in vivo, read-out: Vdss; method in brief: as §1
[11] = Terminal half life after intravenous administration (1 mg/kg) in rat; assay type: ADME, organism-based; conditions: in vivo; method in brief: as §1
[12] = Area under curve after intravenous administration (1 mg/kg) in rat; assay type: ADME, organism-based; conditions: in vivo; method in brief: as §1
[13] = T max in Rat at a oral dose of 5 mg/kg; assay type: ADME, organism-based; parameters: dose 5 mg/kg, route oral; conditions: in vivo; method in brief: as §1
[14] = Area under curve in Rat at a oral dose of 5 mg/kg; assay type: ADME, organism-based; parameters: dose 5 mg/kg, route oral; conditions: in vivo; method in brief: as §1
MAP kinase p38 [15] = target: T1, MAP kinase p38; assay: Inhibitory activity against p38 kinase (40 ng/well) was determined in mouse; method in brief: as §2

Row | metabolised [1] [%] | bioavailability [2] [%] | EC50 [3] [nM] | SMILES | further results
1 | 54.1 | 6 | 33 | COc1cccc(Nc2nccc(-c3[nH]c([C@H]4OC[C@](C)(C(=O)N5CCOCC5)CO4)nc3-c3ccc(F)cc3)n2)c1 | 
2 | 92 |  | 70 | C[C@]1(C(=O)N2CCOCC2)CO[C@H](c2nc(-c3ccc(F)cc3)c(-c3ccnc(NCc4cccs4)n3)[nH]2)OC1 | 
3 | 8.1 |  |  | CNc1nccc(-c2[nH]c([C@H]3OC[C@](C)(C(=O)N4CCOCC4)CO3)nc2-c2ccc(F)cc2)n1 | inhibition at 0.3 µM [4]: 38%
4 | 44.6 |  | 62 | C[C@]1(C(=O)N2CCOCC2)CO[C@H](c2nc(-c3ccc(F)cc3)c(-c3ccnc(NCc4ccc(F)cc4)n3)[nH]2)OC1 | 
5 | 3.5 |  |  | C[C@]1(C(=O)N2CCOCC2)CO[C@H](c2nc(-c3ccc(F)cc3)c(-c3ccnc(NCCC(=O)O)n3)[nH]2)OC1 | inhibition at 0.3 µM [4]: 6%
6 |  |  | > 10000 | C[C@]1(C(=O)N2CCOCC2)CO[C@H](c2nc(-c3ccc(F)cc3)c(-c3ccnc(NCC(=O)O)n3)[nH]2)OC1 | 
7 | 18 |  | 319 | C[C@]1(C(=O)N2CCOCC2)CO[C@H](c2nc(-c3ccc(F)cc3)c(-c3ccnc(NCCO)n3)[nH]2)OC1 | 
8 |  | 15 | 54 | COCCCNc1nccc(-c2[nH]c([C@H]3OC[C@](C)(C(=O)N4CCOCC4)CO3)nc2-c2ccc(F)cc2)n1 | IC50 (MAP kinase p38 [5]): 7 nM
9 | 87 |  | 69 | C[C@]1(C(=O)N2CCOCC2)CO[C@H](c2nc(-c3ccc(F)cc3)c(-c3ccnc(NCC4CC4)n3)[nH]2)OC1 | 
10 |  |  | 124 | CCCNc1nccc(-c2[nH]c([C@H]3OC[C@](C)(C(=O)N4CCOCC4)CO3)nc2-c2ccc(F)cc2)n1 | 
11 |  |  | 41 | C[C@]1(C(=O)N2CCOCC2)CO[C@H](c2nc(-c3ccc(F)cc3)c(-c3ccnc(Nc4ccncc4)n3)[nH]2)OC1 | 
12 | 43.6 | 29 | 60 | C[C@]1(C(=O)N2CCOCC2)CO[C@H](c2nc(-c3ccc(F)cc3)c(-c3ccnc(NC4CC4)n3)[nH]2)OC1 | clearance [6]: 30 mL/min/kg; Cmax [7]: 620 ng/mL; half-life [8]: 1.4 h; bioavailability [9]: 48%; Vd [10]: 1.2 L/kg; half-life [11]: 1.2 h; AUC [12]: 580 ng·h/mL; IC50 (MAP kinase p38 [5]): 9 nM; Tmax [13]: 0.5 h; AUC [14]: 1390 ng·h/mL
13 | 99 |  |  | C[C@]1(C(=O)N2CCOCC2)CO[C@H](c2nc(-c3ccc(F)cc3)c(-c3ccnc(N4CCCCC4)n3)[nH]2)OC1 | inhibition at 0.3 µM [4]: 26%
14 | 18 |  |  | CN(C)CCCNc1nccc(-c2[nH]c([C@H]3OC[C@](C)(C(=O)N4CCOCC4)CO3)nc2-c2ccc(F)cc2)n1 | inhibition at 0.3 µM [4]: 27%
15 | 23.9 | 1 | 49 | COc1ccc(CNc2nccc(-c3[nH]c([C@H]4OC[C@](C)(C(=O)N5CCOCC5)CO4)nc3-c3ccc(F)cc3)n2)cc1 | 
16 | 29 |  | 570 | CN(C)CCNc1nccc(-c2[nH]c([C@H]3OC[C@](C)(C(=O)N4CCOCC4)CO3)nc2-c2ccc(F)cc2)n1 | 
17 | 68 | 24 | 12 | C[C@]1(C(=O)N2CCOCC2)CO[C@H](c2nc(-c3ccc(F)cc3)c(-c3ccnc(NCc4ccccc4)n3)[nH]2)OC1 | IC50 (MAP kinase p38 [5]): 5 nM
18 | 17.6 |  |  | C[C@]1(C(=O)N2CCOCC2)CO[C@H](c2nc(-c3ccc(F)cc3)c(-c3ccnc(N)n3)[nH]2)OC1 | inhibition at 0.3 µM [4]: 39%
19 | 81 |  | 10 | C[C@@H](Nc1nccc(-c2[nH]c([C@H]3OC[C@](C)(C(=O)N4CCOCC4)CO3)nc2-c2ccc(F)cc2)n1)c1ccccc1 | 
20 |  |  | 231 | C[C@]1(C(=O)N2CCOCC2)CO[C@H](c2nc(-c3ccc(F)cc3)c(-c3ccnc(Nc4cccnc4)n3)[nH]2)OC1 | 
21 |  | 2 | 57 | C[C@]1(C(=O)N2CCOCC2)CO[C@H](c2nc(-c3ccc(F)cc3)c(-c3ccnc(NCCCO)n3)[nH]2)OC1 | 
22 | 25 | 25 | 45 | C[C@]1(C(=O)N2CCOCC2)CO[C@H](c2nc(-c3ccc(F)cc3)c(-c3ccnc(NCc4ccccn4)n3)[nH]2)OC1 | 
23 | 71 | 10 | 1.5 | C[C@H](Nc1nccc(-c2[nH]c([C@H]3OC[C@](C)(C(=O)N4CCOCC4)CO3)nc2-c2ccc(F)cc2)n1)c1ccccc1 | 
24 | 89.1 |  | 110 | C=CCNc1nccc(-c2[nH]c([C@H]3OC[C@](C)(C(=O)N4CCOCC4)CO3)nc2-c2ccc(F)cc2)n1 | 
25 |  |  |  | C[C@]1(C(=O)N2CCOCC2)CO[C@H](c2nc(-c3ccc(F)cc3)c(-c3ccnc(NCCC#N)n3)[nH]2)OC1 | inhibition at 0.3 µM [4]: 28%
26 | 40.7 |  |  | CN(C)c1nccc(-c2[nH]c([C@H]3OC[C@](C)(C(=O)N4CCOCC4)CO3)nc2-c2ccc(F)cc2)n1 | inhibition at 0.3 µM [4]: 8%
27 | 51 | 29 | 54 | C[C@]1(C(=O)N2CCOCC2)CO[C@H](c2nc(-c3ccc(F)cc3)c(-c3ccnc(Nc4ccccc4)n3)[nH]2)OC1 | IC50 (MAP kinase p38 [15]): 16 nM
28 | 98.6 |  | 24 | C[C@]1(C(=O)N2CCOCC2)CO[C@H](c2nc(-c3ccc(F)cc3)c(-c3ccnc(NC4CCCCC4)n3)[nH]2)OC1 | 
